Source: ChEMBL document CHEMBL5335771, “Thioxanthenone-based derivatives as multitarget therapeutic leads for Alzheimer's disease” (Eur J Med Chem, 2023)

What was measured:
[1] = Cytotoxicity against rat Primary cerebellar granule neuron assessed as cell viability at 10 uM relative to control; type: toxicity, cell-based, Cerebellar granule neurone; details: primary cerebellar granule neurons, read-out: Activity
[2] = Cytotoxicity against mouse brain Primary embryonic cortical cell assessed as cell death at 5 uM incubated for 48 hrs by propidium iodide dye based spectrofluorometric analysis relative to control; type: toxicity
Summary of the method: (§1)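 Primary cortical cultures from E16.5 mouse embryo brains, trypsinized, plated on poly-D-lysine, grown in Neurobasal with glutamine, glucose, 5% horse serum and B27; compounds added at 4 DIV. Propidium iodide 30 μM; baseline F1 read 1 h after PI; ex 530/em 645 nm. Fmax after digitonin permeabilization. % death = 100×(Fn−F1)/(Fmax−F1); mean of three independent experiments.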

[3] = Cytotoxicity against mouse brain Primary embryonic cortical cell assessed as cell death at 30 uM incubated for 5 hrs by propidium iodide dye based spectrofluorometric analysis relative to control; type: toxicity; summary of the method: as §1
[4] = Cytotoxicity against mouse brain Primary embryonic cortical cell assessed as cell death at 2.5 uM incubated for 2 hrs by propidium iodide dye based spectrofluorometric analysis relative to control; type: toxicity; summary of the method: as §1
[5] = Cytotoxicity against mouse brain Primary embryonic cortical cell assessed as cell death at 2.5 uM incubated for 72 hrs by propidium iodide dye based spectrofluorometric analysis relative to control; type: toxicity; summary of the method: as §1
[6] = Cytotoxicity against mouse brain Primary embryonic cortical cell assessed as cell death at 10 uM incubated for 3 hrs by propidium iodide dye based spectrofluorometric analysis relative to control; type: toxicity; summary of the method: as §1
[7] = Cytotoxicity against mouse brain Primary embryonic cortical cell assessed as cell death at 2.5 uM incubated for 3 hrs by propidium iodide dye based spectrofluorometric analysis relative to control; type: toxicity; summary of the method: as §1
[8] = Cytotoxicity against mouse brain Primary embryonic cortical cell assessed as cell death at 5 uM incubated for 24 hrs by propidium iodide dye based spectrofluorometric analysis relative to control; type: toxicity; summary of the method: as §1
[9] = Cytotoxicity against mouse brain Primary embryonic cortical cell assessed as cell death at 10 uM incubated for 2 hrs by propidium iodide dye based spectrofluorometric analysis relative to control; type: toxicity; summary of the method: as §1
[10] = Cytotoxicity against mouse brain Primary embryonic cortical cell assessed as cell death at 30 uM incubated for 4 hrs by propidium iodide dye based spectrofluorometric analysis relative to control; type: toxicity; summary of the method: as §1
[11] = Cytotoxicity against mouse brain Primary embryonic cortical cell assessed as cell death at 5 uM incubated for 6 hrs by propidium iodide dye based spectrofluorometric analysis relative to control; type: toxicity; summary of the method: as §1
[12] = Cytotoxicity against mouse brain Primary embryonic cortical cell assessed as cell death at 2.5 uM incubated for 24 hrs by propidium iodide dye based spectrofluorometric analysis relative to control; type: toxicity; summary of the method: as §1

For COc1ccc2sc3c(C)ccc(NCCC4CCN(C)CC4)c3c(=O)c2c1, which viability at 10 µM [1] is on record?
Its viability at 10 µM is 30%.

And the Activity [2]?
Its Activity is 85.6%.

And the Activity [3]?
The Activity was 60.4%.

What about the Activity [4] of the same molecule?
The Activity was 3.8%.

What about the Activity [5] of the same molecule?
Its Activity is 77.8%.

And the Activity [6]?
Its Activity is 48.9%.

What about the Activity [7] of the same molecule?
Its Activity is 8.5%.

And the Activity [8]?
Its Activity is 91.3%.

What about the Activity [9] of the same molecule?
The Activity was 43.5%.

And the Activity [10]?
Its Activity is 56.1%.

What about the Activity [11] of the same molecule?
The Activity was 41.4%.

And the Activity [12]?
Its Activity is 76.2%.
